Reference: ChEMBL document CHEMBL2203244, “Discovery and optimization of a series of 2-aminothiazole-oxazoles as potent phosphoinositide 3-kinase γ inhibitors” (Bioorg Med Chem Lett, 2012)
≈ marks a conversion by molar mass, not a printed value.

Experiments:
[1] = target: Phosphatidylinositol 4,5-bisphosphate 3-kinase catalytic subunit gamma isoform (Mus musculus, UniProt Q9JHG7); assay: Inhibition of PI3Kgamma in mouse RAW264.7 cells assessed as inhibition of C5a-induced PKB/Akt phosphorylation incubated for 30 mins prior to C5a-induction measured after 5 mins by immunostaining method; format: cell-based
Phosphatidylinositol 4,5-bisphosphate 3-kinase catalytic subunit gamma isoform (Mus musculus, UniProt Q9JHG7), sequence (Q9JHG7 whole entry, canonical isoform): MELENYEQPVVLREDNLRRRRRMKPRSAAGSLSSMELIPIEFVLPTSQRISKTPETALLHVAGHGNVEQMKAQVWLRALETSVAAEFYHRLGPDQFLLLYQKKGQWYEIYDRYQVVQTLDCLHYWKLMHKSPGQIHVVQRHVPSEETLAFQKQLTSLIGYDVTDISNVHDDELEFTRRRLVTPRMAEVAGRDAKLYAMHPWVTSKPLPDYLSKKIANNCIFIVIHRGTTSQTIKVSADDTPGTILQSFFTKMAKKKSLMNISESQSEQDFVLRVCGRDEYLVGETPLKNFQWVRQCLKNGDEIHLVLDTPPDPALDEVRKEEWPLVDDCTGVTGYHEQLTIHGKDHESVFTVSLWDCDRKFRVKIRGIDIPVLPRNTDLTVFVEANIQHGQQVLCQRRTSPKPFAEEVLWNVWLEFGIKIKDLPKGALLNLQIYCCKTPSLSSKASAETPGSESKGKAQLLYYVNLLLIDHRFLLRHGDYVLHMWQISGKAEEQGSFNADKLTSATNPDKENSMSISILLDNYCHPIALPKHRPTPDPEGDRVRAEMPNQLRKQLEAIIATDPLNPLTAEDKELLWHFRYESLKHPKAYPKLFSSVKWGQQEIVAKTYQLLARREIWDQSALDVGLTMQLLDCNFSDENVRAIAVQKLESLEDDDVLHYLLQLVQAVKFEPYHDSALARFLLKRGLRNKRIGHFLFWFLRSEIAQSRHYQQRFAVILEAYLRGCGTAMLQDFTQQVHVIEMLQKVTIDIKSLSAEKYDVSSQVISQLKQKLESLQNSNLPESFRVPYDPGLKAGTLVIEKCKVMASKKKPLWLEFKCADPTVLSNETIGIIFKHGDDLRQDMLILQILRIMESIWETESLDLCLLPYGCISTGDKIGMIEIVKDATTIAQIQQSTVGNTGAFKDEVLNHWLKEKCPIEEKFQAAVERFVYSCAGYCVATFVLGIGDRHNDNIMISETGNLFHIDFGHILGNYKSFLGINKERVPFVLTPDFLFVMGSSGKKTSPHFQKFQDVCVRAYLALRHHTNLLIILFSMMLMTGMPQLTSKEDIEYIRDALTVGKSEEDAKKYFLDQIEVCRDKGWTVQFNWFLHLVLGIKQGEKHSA
Procedure, shortened: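 Raw264.7 murine macrophage-like cells seeded at 8 × 10⁶ per well, grown 24 h, switched to serum-free 0.1% BSA medium for 3 h at 37 °C. Pretreated with or without a range of inhibitor concentrations for 30 min, then stimulated with 5 nM C5a for 5 min at 37 °C. PKB/Akt phosphorylation scored as the cellular read-out.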

[2] = target: T1, Phosphatidylinositol 4,5-bisphosphate 3-kinase catalytic subunit gamma isoform (Homo sapiens, UniProt P48736); assay: Inhibition of human PI3Kgamma using phosphatidylinositol as substrate and [33gammaP]ATP after 2 hrs by scintillation counting
T1 sequence (P48736 whole entry, canonical isoform): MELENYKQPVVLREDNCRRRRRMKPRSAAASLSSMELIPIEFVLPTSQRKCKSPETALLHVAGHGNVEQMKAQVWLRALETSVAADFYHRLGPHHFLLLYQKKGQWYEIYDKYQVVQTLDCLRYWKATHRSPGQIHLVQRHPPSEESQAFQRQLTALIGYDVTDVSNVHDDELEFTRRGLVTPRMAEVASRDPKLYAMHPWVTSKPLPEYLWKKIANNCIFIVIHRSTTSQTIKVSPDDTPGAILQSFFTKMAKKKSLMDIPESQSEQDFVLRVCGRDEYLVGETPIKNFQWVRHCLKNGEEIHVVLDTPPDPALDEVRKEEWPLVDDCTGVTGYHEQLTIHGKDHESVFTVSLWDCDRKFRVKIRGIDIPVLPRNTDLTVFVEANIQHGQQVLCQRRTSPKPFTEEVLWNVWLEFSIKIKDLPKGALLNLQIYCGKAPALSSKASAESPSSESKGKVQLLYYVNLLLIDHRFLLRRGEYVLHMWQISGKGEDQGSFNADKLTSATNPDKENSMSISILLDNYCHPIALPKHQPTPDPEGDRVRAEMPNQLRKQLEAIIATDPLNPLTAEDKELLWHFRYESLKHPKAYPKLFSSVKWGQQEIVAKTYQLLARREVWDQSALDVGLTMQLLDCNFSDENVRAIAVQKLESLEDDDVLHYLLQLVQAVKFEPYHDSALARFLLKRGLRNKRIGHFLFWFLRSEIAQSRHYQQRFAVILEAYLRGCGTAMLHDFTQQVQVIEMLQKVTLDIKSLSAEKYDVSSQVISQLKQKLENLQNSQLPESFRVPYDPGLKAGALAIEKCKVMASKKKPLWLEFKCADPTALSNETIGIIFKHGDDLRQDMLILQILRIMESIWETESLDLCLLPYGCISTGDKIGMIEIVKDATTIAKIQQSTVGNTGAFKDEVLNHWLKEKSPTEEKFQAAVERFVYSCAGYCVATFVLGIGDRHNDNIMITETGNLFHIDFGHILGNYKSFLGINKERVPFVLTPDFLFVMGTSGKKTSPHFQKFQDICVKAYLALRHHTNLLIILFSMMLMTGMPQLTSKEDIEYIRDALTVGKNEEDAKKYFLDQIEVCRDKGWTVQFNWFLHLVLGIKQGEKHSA
Procedure, shortened: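 Recombinant human PI3Kγ (20 ng) incubated 2 h at 30 °C with test inhibitor or DMSO in 20 mM Tris–HCl pH 7.4, 5 mM MgCl2, 5 mM DTT, with ATP/[33P]ATP and PtdIns/PtdSer lipid vesicles as substrate. Reaction stopped with 25 mM EDTA. Product captured on phospholipid scintillant-coated plates, washed with PBS, and bound radioactivity counted by scintillation.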

[3] = Permeability of the compound at pH 6.2 by PAMPA assay; format: ADME; details: read-out: permeability
Procedure, shortened: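 PAMPA membrane permeability measured at pH 6.2, reported as Pe in cm/s.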

[4] = target: Phosphatidylinositol 4,5-bisphosphate 3-kinase catalytic subunit alpha isoform (Homo sapiens, UniProt P42336); assay: Inhibition of human PI3Kalpha using phosphatidylinositol as substrate and [33gammaP]ATP after 2 hrs by scintillation counting
Phosphatidylinositol 4,5-bisphosphate 3-kinase catalytic subunit alpha isoform, sequence (P42336 whole entry, canonical isoform): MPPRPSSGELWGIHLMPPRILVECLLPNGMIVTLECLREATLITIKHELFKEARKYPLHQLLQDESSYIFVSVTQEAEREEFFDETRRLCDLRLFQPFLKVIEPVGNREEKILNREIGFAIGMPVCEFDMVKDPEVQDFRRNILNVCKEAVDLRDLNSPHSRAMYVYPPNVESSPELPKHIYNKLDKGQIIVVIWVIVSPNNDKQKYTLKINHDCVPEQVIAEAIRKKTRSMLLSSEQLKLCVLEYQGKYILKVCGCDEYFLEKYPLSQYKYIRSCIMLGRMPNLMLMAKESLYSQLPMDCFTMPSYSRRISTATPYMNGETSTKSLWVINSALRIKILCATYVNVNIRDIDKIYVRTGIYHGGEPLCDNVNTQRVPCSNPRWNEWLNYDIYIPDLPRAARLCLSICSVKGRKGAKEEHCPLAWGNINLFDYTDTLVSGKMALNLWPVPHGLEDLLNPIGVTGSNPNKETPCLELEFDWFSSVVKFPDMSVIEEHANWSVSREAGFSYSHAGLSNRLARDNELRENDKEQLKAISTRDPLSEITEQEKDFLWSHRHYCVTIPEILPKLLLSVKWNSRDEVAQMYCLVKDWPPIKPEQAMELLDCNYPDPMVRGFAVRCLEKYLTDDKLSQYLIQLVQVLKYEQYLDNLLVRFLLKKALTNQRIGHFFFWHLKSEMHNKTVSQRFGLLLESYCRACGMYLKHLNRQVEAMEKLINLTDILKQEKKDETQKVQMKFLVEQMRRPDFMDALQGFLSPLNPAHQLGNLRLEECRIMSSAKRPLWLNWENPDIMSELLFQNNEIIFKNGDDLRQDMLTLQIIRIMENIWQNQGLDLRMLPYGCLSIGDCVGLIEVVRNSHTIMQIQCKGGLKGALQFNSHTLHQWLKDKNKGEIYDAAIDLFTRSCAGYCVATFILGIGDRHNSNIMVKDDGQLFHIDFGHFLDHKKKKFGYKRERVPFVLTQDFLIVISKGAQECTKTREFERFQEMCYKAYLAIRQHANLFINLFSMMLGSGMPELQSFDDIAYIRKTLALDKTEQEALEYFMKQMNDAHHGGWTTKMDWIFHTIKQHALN
Procedure, shortened: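 Recombinant human PI3Kα (20 ng) incubated 2 h at 30 °C in 20 mM Tris–HCl pH 7.4, 5 mM MgCl₂, 5 mM DTT with unlabelled ATP plus [γ-³³P]ATP and lipid vesicles of PtdIns and 25 µM PtdSer (final), with inhibitor or DMSO. Stopped with 25 mM EDTA, captured on phospholipid scintillant-coated plate, PBS-washed, bound counts per second read.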

[5] = organism: Homo sapiens; assay: Selectivity ratio of IC50 for human PI3Kalpha to IC50 for human PI3Kgamma
Procedure, shortened: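 Human PI3Kα and PI3Kγ (20 ng each) assayed by the same radiometric lipid-kinase procedure: 2 h at 30 °C, pH 7.4 Tris buffer with MgCl2 and DTT, [33P]ATP and PtdIns/PtdSer vesicles, stopped with EDTA, captured on scintillant-coated plates and counted. Ratio taken as the PI3Kα IC50 divided by the PI3Kγ IC50.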

[6] = target: T1, Phosphatidylinositol 4,5-bisphosphate 3-kinase catalytic subunit gamma isoform
[7] = Aqueous solubility of the compound; format: physicochemical; details: water (aqueous)
Procedure, shortened: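 Solubility determined in water.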

SMILES | IC50 [1] | IC50 [2] | Papp [3] | IC50 [4] | Ratio IC50 [5] | IC50 [6] | solubility [7]
CC(=O)Nc1nc(C)c(-c2cnc(Nc3ccc(Cl)nc3)o2)s1 | 1.04 µM | 0.024 µM |  |  |  |  | 
COc1ncc(-c2sc(NC(C)=O)nc2C)o1 |  | 0.25 µM |  |  |  |  | 
CC(=O)Nc1nc(C)c(-c2cnc(Nc3cccc(C(=O)O)c3)o2)s1 | > 10 µM | 0.012 µM | 1.4 ×10⁻⁶ cm/s | 0.328 µM | 27 |  | 
CC(=O)Nc1nc(C)c(-c2csc(Nc3cccc(C(=O)O)c3)n2)s1 |  |  |  |  |  | 0.005 µM | 
CC(=O)Nc1nc(C)c(-c2cnc(Nc3ccc(Cl)cc3)o2)s1 |  | 0.346 µM |  |  |  |  | 
CC(=O)Nc1nc(C)c(-c2cnc(Sc3cccnc3)o2)s1 | 0.279 µM | 0.016 µM |  | 0.112 µM | 7 |  | 
CC(=O)Nc1nc(C)c(-c2cnc(C)o2)s1 |  | 0.181 µM |  |  |  |  | 
CC(=O)Nc1nc(C)c(-c2cnc(N3CCOCC3)o2)s1 | 0.599 µM | 0.024 µM |  |  |  |  | 
CSc1ncc(-c2sc(NC(C)=O)nc2C)o1 | 0.322 µM | 0.022 µM |  |  |  |  | 
CC(=O)Nc1nc(C)c(-c2cnc(-c3cccnc3)o2)s1 | 0.059 µM | 0.003 µM | 77.3 ×10⁻⁶ cm/s | 0.046 µM | 15 |  | 0.39 µg/mL (≈ 1.3 µM)
CC(=O)Nc1nc(C)c(-c2cnc(CO)o2)s1 |  | 0.161 µM |  |  |  |  | 
CC(=O)Nc1nc(C)c(-c2cnc(N(C)C)o2)s1 | 1.22 µM | 0.046 µM |  |  |  |  | 
CC(=O)Nc1nc(C)c(-c2cnc(Cc3cccc(C(=O)O)c3)o2)s1 | > 10 µM | 0.223 µM |  |  |  |  | 
CC(=O)Nc1nc(C)c(-c2cnc(Oc3cccnc3)o2)s1 | 1.67 µM | 0.117 µM |  |  |  |  | 
CC(=O)Nc1nc(C)c(-c2cnc(CC(F)(F)F)o2)s1 | 0.088 µM | 0.01 µM |  | 0.043 µM | 4 |  | 
CC(=O)Nc1nc(C)c(-c2cnc(S(C)(=O)=O)o2)s1 | 0.222 µM | 0.012 µM |  | 0.195 µM | 16 |  | 
CC(=O)Nc1nc(C)c(-c2cnc(Cc3cccnc3)o2)s1 |  | 0.095 µM |  |  |  |  | 
CC(=O)Nc1nc(C)c(-c2cnc(C(C)(C)O)o2)s1 | 0.369 µM | 0.025 µM |  |  |  |  | 
CC(=O)Nc1nc(C)c(-c2cnc(C(C)(C)C)o2)s1 | 0.113 µM | 0.003 µM | 88.4 ×10⁻⁶ cm/s | 0.015 µM | 5 |  | 35.2 µg/mL (≈ 126 µM)
CC(=O)Nc1nc(C)c(-c2cnc(N3CCCC(O)C3)o2)s1 (stereo not given) | 0.237 µM | 0.014 µM |  |  |  |  | 
CC(=O)Nc1nc(C)c(-c2cnc(Nc3cccnc3)o2)s1 | 0.431 µM | 0.012 µM |  | 0.102 µM | 9 |  | 
